# Rows were chosen to be rich in hits. Some 4.1% of all compounds tested hit in one or more screens of this group.
# KCNQ1 pot – human KCNQ1 channel potentiation or activation; 310,000 compounds, 0.35% hits; P51787; B-score at 10 µM; CHO-K1 KCNQ1, thallium flux FluxOR fluorescence; hits give high values;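 active = fluorescence ratio B-score, a plate-corrected score, at least three library SD, with initial intensity B-score within 5 SD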
#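 System: CHO-K1 cells stably expressing KCNQ1 / Medium: assay buffer for compound exposure, DMSO matched across wells / Reagent: thallium- and potassium-containing depolarizing buffer / Compound: one concentration, matched DMSO / Incubation: 20 min compound pretreatment at room temperature / Measured by: kinetic FluxOR fluorescence, 10 s baseline plus 110 s post-stimulus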
# Cl transport mod – KCC2 (human) Cl- transport modulation. Q9H2X9. KCC2 cells, thallium flux FluoZin-2 fluorescence. B-score of Tl+ flux slope (higher = more flux/activation; lower = inhibition) at 10 µM. 190,000 compounds, 2.2% hits;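 active = thallium flux slope and its plate-corrected score both differing from the plate sample mean at a set confidence after two filtering rounds, in either direction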;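 also: slope of fluorescence scaled to starting intensity during 10 to 20 s after thallium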
# hERG rescue – compounds protecting human hERG from proarrhythmic drug block; 310,000 compounds, 0.51% hits; activation (rescue from dofetilide block), less the hit threshold, % at 10 µM; CHO-hERG, FluxOR thallium flux, dofetilide IC70 present; Q12809;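 active = activation above the mean of controls blocked by dofetilide plus 5 SD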;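 also: thallium influx through hERG after potassium depolarization seen as dye fluorescence rise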
# KCNK3 block – human KCNK3 channel inhibition, primary screen. O14649. B-score at 10 µM. 340,000 compounds, 0.84% hits. CHO-KCNK3 thallium flux, FluxOR fluorescence; hits give low values;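 active = B-score under library mean minus 4 SD, starting fluorescence ratio at most library mean plus 5 SD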;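 also: more negative B-score means stronger inhibition of thallium flux through KCNK3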
# Target sequence (O14649 whole entry, looked up): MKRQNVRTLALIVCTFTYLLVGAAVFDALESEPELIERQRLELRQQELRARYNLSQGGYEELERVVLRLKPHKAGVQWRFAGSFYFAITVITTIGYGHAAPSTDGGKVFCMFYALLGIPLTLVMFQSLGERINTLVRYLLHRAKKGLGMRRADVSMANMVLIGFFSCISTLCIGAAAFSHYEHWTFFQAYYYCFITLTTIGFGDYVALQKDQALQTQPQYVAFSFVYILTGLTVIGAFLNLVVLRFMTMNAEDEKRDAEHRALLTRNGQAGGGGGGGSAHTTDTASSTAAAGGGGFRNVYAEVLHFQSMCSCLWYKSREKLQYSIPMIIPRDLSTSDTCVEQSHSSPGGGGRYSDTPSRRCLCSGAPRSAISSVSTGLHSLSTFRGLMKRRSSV
# KCNK9 block – blocks the human KCNK9 two-pore domain potassium channel. B-score at 10 µM. 310,000 compounds, 1.2% hits. Q9NPC2. HEK293 KCNK9, FluxOR thallium flux fluorescence; hits give low values;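 active = ratio B-score over 3 SD below the library mean, with starting fluorescence within 5 SD of its mean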;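 also: negative B-score means less thallium flux so channel inhibition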
# Target sequence (Q9NPC2 whole entry, looked up, the tested form may be a part): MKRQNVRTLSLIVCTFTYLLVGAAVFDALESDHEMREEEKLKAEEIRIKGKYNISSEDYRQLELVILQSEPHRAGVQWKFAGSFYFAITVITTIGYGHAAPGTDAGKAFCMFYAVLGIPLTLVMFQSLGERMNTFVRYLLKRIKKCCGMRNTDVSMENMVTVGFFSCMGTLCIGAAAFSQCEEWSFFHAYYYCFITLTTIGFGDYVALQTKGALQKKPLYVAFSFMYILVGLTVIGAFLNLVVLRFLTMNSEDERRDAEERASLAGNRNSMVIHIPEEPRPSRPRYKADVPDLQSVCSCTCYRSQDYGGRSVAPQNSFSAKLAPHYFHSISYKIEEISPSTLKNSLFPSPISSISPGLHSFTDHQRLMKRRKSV
# KCNQ1 block – human KCNQ1 channel inhibition; CHO-K1 KCNQ1, FluxOR thallium flux fluorescence; hits give high values; B-score at 10 µM; 310,000 compounds, 1.3% hits;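 active = compounds whose thallium flux B-score, printed positive for inhibition, exceeds three library SD while starting fluorescence stays within three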;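 also: channel opened by potassium depolarization with thallium stimulus after 20 min compound exposure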
# KCC2 secondary – KCC2 (human) modulation, secondary assay. 3,700 compounds, 15% hits. shares compounds with Cl transport mod. HEK293-KCC2, thallium flux, FluoZin2 fluorescence; hits give high values. normalised thallium flux (F/F0 slope) at 10 µM. AID 1713;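 active = thallium flux slope above the same plate's solvent-only control mean plus 3 SD; inconclusive = the two replicate wells disagree; inactive = no significant difference from solvent-only control wells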
# KCC2 bumet counter – thallium flux persisting under bumetanide in KCC2 cells, counter-screen secondary assay. normalized thallium flux at 10 µM. shares compounds with Cl transport mod. 3,700 compounds, 49% hits. AID 1714. HEK293-KCC2 + bumetanide/ouabain, thallium flux FluoZin2; hits give high values;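 active = thallium entry rate above the same plate's blocked-transporter control wells by more than 3 SD; inconclusive = the two repeat wells disagree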;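 also: raw slope of fluorescence over initial fluorescence between 10 and 20 s after thallium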
# KCC2 sec2 – confirmation of human KCC2 transport modulators. shares compounds with Cl transport mod. HEK293-KCC2, thallium flux FluoZin2 fluorescence; actives lie on both sides; F/F0 rise rate, 10–20 s post-thallium. normalized thallium flux at 10 µM. 3,700 compounds, 23% hits. AID 1715;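 active = thallium flux slope more than 3 SD above or below the plate's solvent-only control mean, mostly below; inconclusive = the two repeat wells disagreed; inactive = no significant shift from solvent-only controls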;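 also: raw slope with 0.1% DMSO as baseline and bumetanide as block control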
# HEK293 Tl flux – parental HEK flux effect, counter-screen. shares compounds with Cl transport mod. AID 1716. HEK293 parental cells, thallium flux FluoZin2, ouabain; baseline-ratio fluorescence slope, 10–20 s after thallium. thallium flux rate (normalised fluorescence) at 10 µM. 3,700 compounds, 46% hits;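 active = thallium flux rate significantly above the same plate's solvent-only control wells, beyond their mean plus 3 SD; inconclusive = the two replicate wells gave conflicting results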
# KCC2 retest ouab – KCC2 (human) modulation, ouabain retest. shares compounds with Cl transport mod. HEK293-KCC2, thallium flux FluoZin2 fluorescence; bidirectional: low = inhibitor, high = activator. raw Tl+ flux slope (below DMSO = inhibition, above = activation) at 10 µM. 3,700 compounds, 48% hits;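 active = thallium flux slope beyond 3 SD from same-plate DMSO control mean in most replicates, usually higher, sometimes lower; inconclusive = repeat tests gave conflicting results; inactive = no significant difference from controls in most replicates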;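 also: slope of initial-normalized fluorescence between seconds 10 and 20 after thallium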
# HEK293 Tl flux2 – parental HEK flux effect, counter-screen 2; shares compounds with Cl transport mod; HEK293 parental, thallium flux FluoZin-2 fluorescence slope; thallium flux slope at 10 µM; 3,700 compounds, 33% hits; AID 1718;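 active = thallium flux slope above the same plate's solvent-control mean plus 3 SD in both duplicate wells; inconclusive = duplicate wells that disagreed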;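 also: run without ouabain in cells lacking the KCC2 cotransporter; slope of fluorescence scaled to its starting value between 10 and 20 s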
# KCNK9 inh conf – confirmation of human KCNK9 potassium channel inhibitors | shares compounds with KCNK9 block | HEK293 KCNK9 cells, FluxOR thallium flux fluorescence | inhibition, % at 10 µM | 4,900 compounds, 43% hits | AID 492992;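 active = thallium signal inhibited by more than 5 SD of the compound-free buffer control wells, on both duplicate plates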;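 also: 0% = assay buffer control wells without compound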
# Kir2-1 spec – selectivity of KCNK9 modulators against mouse Kir2.1; Kir2.1 cells, FluxOR thallium flux fluorescence; 4,900 compounds, 4% hits; shares compounds with KCNK9 block; AID 492993; inhibition, % at 10 µM;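 active = thallium signal drop more than 5 SD beyond the mean of the no-compound control wells, seen in both duplicate plates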;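 also: signal is fluorescence rise after thallium addition divided by baseline fluorescence; plate controls were assay buffer only for no effect and full block by chlorpromazine control for full effect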
# HEK293 Tl ctr – non-induced cell nonspecific activity of KCNK9 modulators; shares compounds with KCNK9 block; non-induced KCNK9-HEK293, FluxOR thallium flux; inhibition, % at 10 µM; 4,900 compounds, 40% hits; AID 492997;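 active = thallium signal drop beyond 5 SD of the untreated control mean, on both duplicate plates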;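 also: plate controls were buffer only IC0 wells for no effect and SID17386958 at its maximal inhibitory level for full effect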
# Starred values were filed as active, the others as inactive; i = inactive; ? = inconclusive; . = no result given.
SMILES,KCNQ1 pot,Cl transport mod,hERG rescue,KCNK3 block,KCNK9 block,KCNQ1 block,KCC2 secondary,KCC2 bumet counter,KCC2 sec2,HEK293 Tl flux,KCC2 retest ouab,HEK293 Tl flux2,KCNK9 inh conf,Kir2-1 spec,HEK293 Tl ctr
CCOc1cc(C(=S)N2CCOCC2)ccc1OC(=O)c1ccc(C)cc1,i,.,-8.6,i,i,i,.,.,.,.,.,.,.,.,.
Cc1ccccc1Cn1nc(C)c(NC(=O)c2noc3c2CCc2ccccc2-3)c1C,i,-3.84*,-11.8,i,i,i,0.00848,0.00681,0.0329,0.0081,0.0193,0.0109,i,i,i
CC/C(=N\NC(=S)Nc1cccc(C)c1)c1ccccc1,12*,34.4*,6.9*,i,i,i,0.021*,0.1*,0.0377,?,0.0666*,0.0277*,i,i,i
CCN(CC)CCn1c(=S)[nH]c2cc(C(=O)N3CC(C)CC(C)C3)ccc2c1=O (stereo not given),i,.,-5.5,i,i,i,.,.,.,.,.,.,.,.,.
CCCCOc1cccc(C(=O)NC(=S)Nc2cccc(C(F)(F)F)c2)c1,i,6.48*,-5.4,i,i,i,0.00753,0.0158*,?,0.0204*,0.0267*,0.0156*,i,i,i
O=C(Nc1ccccc1F)c1ccc(COc2ccc(Cl)cc2Cl)o1,i,0.376,-7.8,i,i,i,.,.,.,.,.,.,.,.,.
COc1ccc(OCC(=O)NC(=S)Nc2ccccc2F)cc1,i,51.7*,-1.6,i,i,i,0.04*,0.0878*,0.049*,0.0279*,0.0508*,0.0326*,i,i,i
O=Cc1ccc(N2CCCC2)c([N+](=O)[O-])c1,i,-0.0518,-8.0,i,i,i,.,.,.,.,.,.,.,.,.
COc1ccccc1C(CCNCc1ccccc1)c1ccc(OC(C)C)cc1 (stereo not given),i,.,-19.5,i,i,i,.,.,.,.,.,.,.,.,.
CCCCNC(=O)c1onc(CSc2cccc3ccccc23)c1C(=O)O,i,-4.76*,-13.9,i,i,i,0.00732,0.00596,0.0295,?,0.0179*,0.00939,i,i,i
COc1cccc(NC(=O)C(C)N2C(=O)c3ccccc3C2=O)c1 (stereo not given),i,.,-9.4,i,i,i,.,.,.,.,.,.,.,.,.
CCc1cccc(NC(=O)CCCSc2nc3ccccc3[nH]2)c1,i,-2.59,-14.6,i,i,i,.,.,.,.,.,.,.,.,.
O=C(NCC(c1cccs1)N1CCOCC1)c1ccccc1NS(=O)(=O)c1cccc([N+](=O)[O-])c1 (stereo not given),i,-1.46,-8.8,i,i,i,.,.,.,.,.,.,.,.,.
COc1cccc(CN(C)C(=O)c2cc(COc3c(F)cccc3F)on2)c1,i,.,-10.3,i,i,i,0.00698,0.00372,0.0246*,?,0.0141*,0.00895,i,i,i
CCOC(=O)Cc1c(C)nc2c(-c3ccccc3)c(C)nn2c1C,i,-1.95,-6.0,i,i,i,.,.,.,.,.,.,i,i,i
CN(C)C(=O)c1ccc(Nc2nc(-c3cccs3)nc3ccccc23)cc1,i,.,-27.9,i,i,i,.,.,.,.,.,.,.,.,.
Cc1cccc(NC(=S)N/N=C(\c2ccccc2)C(C)C)c1,i,32.7*,-3.4,i,i,i,0.00592,0.0602*,0.0503*,0.0398*,0.0551*,0.0359*,i,i,i
Brc1ccc(CSc2nnc(-c3ccccn3)n2Cc2ccco2)cc1,i,.,-15.6,i,-16.3*,i,0.00809,?,?,0.00454*,?,0.00734*,43.5%*,i,41.0%*
N#C/C(=C/c1ccc(N2CCCCCC2)o1)c1ccc(F)cc1,i,.,-13.6,-10.6*,-9.25*,i,0.0147,?,0.0282,?,0.013*,0.00942,58.5%*,i,70.5%*
FC(F)(F)c1cc(-c2ccco2)nc(NCc2cccnc2)n1,i,.,-8.7,i,i,i,0.00754,0.00455,0.0296,0.00647,0.0177,0.00967,.,.,.
O=C1Nc2cc(Cl)ccc2C1(N1CCNCC1)C(F)(F)F (stereo not given),i,0.0082,-9.9,i,i,i,.,.,.,.,.,.,.,.,.
CS(=O)(=O)Nc1cccc(C2=NN(S(=O)(=O)c3ccc(F)cc3)C(c3cccs3)C2)c1 (stereo not given),i,-0.249,-14.8,i,i,i,.,.,.,.,.,.,.,.,.
COCCN1C(=O)/C(=C/c2ccc(OCc3ccc(C(=O)O)cc3)c(OC)c2)SC1=Nc1ccccc1,i,-5.7*,-33.0,i,i,i,0.00741,0.00506,0.0221*,0.00657,0.0131*,0.00943,i,i,i
Cn1c(SCc2ccccc2Cl)nc2ccccc21,i,-4.32*,-10.2,i,-8.36*,i,?,?,0.0244*,0.00715,0.014*,0.01,66.0%*,i,i
Cc1nn(-c2ccccc2)c(C)c1/C=C/C(=O)OCC(=O)NC1CCS(=O)(=O)C1 (stereo not given),i,.,-9.5,i,i,i,0.0056,0.00441,0.027,0.00806,0.0177,0.0102,.,.,.
CCC(=O)N1CCN(c2nc(CC)nc3sc4c(c23)CCCC4)CC1,i,.,1.7,i,i,i,.,.,.,.,.,.,.,.,.
Cc1ccc(S(=O)(=O)N(C)c2ccc(C(=O)N3CCc4ccccc4C3)cc2)cc1,i,-4.75*,-8.6,i,i,i,0.0144,0.00392,0.0236*,?,0.0126*,0.00948,i,i,i
